Data: paper PMC6557269 (Journal of controlled release : official journal of the …, 2019)
Ends that are not written are not given here. * marks the point of attachment. DTPA = O=C(O)CN(CCN(CC(=O)O)CC(=O)O)CCN(CC(=O)O)CC(=O)*; PEG = 40 kDa poly(ethylene glycol)

Assays:
TIP1 protein = target: T1, TIP1 protein (Homo sapiens, UniProt O14907); assay: Surface plasmon resonance; format: binding; conditions: SPR BIAcore 2000, TIP1 on CM5 chip, Supplementary figure 1
T1 sequence (O14907 1-124): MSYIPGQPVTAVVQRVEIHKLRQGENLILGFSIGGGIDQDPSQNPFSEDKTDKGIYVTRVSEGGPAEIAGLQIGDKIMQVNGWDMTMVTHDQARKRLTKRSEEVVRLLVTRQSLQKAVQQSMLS

OE33 tumors [1] = assay: Autoradiography of tumor and muscle sections; format: in vivo, nude mice; conditions: phosphor imager plate 16 h, after SPECT imaging
Outline: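 After SPECT, tumors were sectioned at 200 micron, with leg muscle sections as control tissue. Sections were exposed to a phosphor imager plate for 16 h at −20 °C, and the plate was scanned to map microdistribution of the ¹¹¹In-labelled PEG-peptide.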

D54 tumors = assay: NanoSPECT/CT imaging, heterotopic glioblastoma tumors; format: in vivo; conditions: nude mice, 48 h post injection, tumor irradiated 3 x 3 Gy
OE33 tumors [2] = format: in vivo, nude mice
HT3 tumors [3] = format: in vivo, nude mice
A549 tumors = assay: NanoSPECT/CT imaging, heterotopic lung tumors; format: in vivo; conditions: nude mice, 48 h post injection, tumor irradiated 3 x 3 Gy
HT3 tumors [4] = assay: NanoSPECT/CT imaging, heterotopic cervical tumors; format: in vivo, nude mice
OE33 tumors [5] = assay: NanoSPECT/CT imaging, heterotopic esophageal tumors; format: in vivo, nude mice
BxPC3 tumors = assay: NanoSPECT/CT imaging, heterotopic pancreatic tumors; format: in vivo; conditions: nude mice, 48 h post injection, tumor irradiated 3 x 3 Gy
[6] = 96 h post injection, gamma counter, n=3 per group
[7] = nude mice, i.v. ~500 μCi, 48 h and 72 h post injection, n=3 per group
[8] = right hind limb tumor 3 x 3 Gy vs left sham tumor

binding to immobilized TIP1 (sensogram comparison) (TIP1 protein) | Substance | microscopic distribution in OE33 tumor sections (OE33 tumors [1]) | uptake in leg muscle sections (control tissue) (OE33 tumors [1]) | tumor binding by SPECT/CT, irradiated D54 tumors, compared to PEG-control (D54 tumors) | tumor uptake in biodistribution vs control peptide, OE33 (OE33 tumors [2]; [6]) | presence in blood and liver, OE33 tumor-bearing mice (OE33 tumors [2]; mouse, in vivo) | tumor uptake in biodistribution vs control peptide, HT3 (HT3 tumors [3]; [6]) | presence in blood and liver, HT3 tumor-bearing mice (HT3 tumors [3]; mouse, in vivo) | tumor binding by SPECT/CT, irradiated A549 tumors, compared to PEG-control (A549 tumors) | tumor binding by SPECT, HT3 tumors (HT3 tumors [4]; [7]) | effect of irradiating the tumor on tumor binding, HT3 (HT3 tumors [4]; [8]) | tumor binding by SPECT, OE33 tumors (OE33 tumors [5]; [7]) | effect of irradiating the tumor on tumor binding, OE33 (OE33 tumors [5]; [8]) | tumor binding by SPECT/CT, irradiated BxPC3 tumors, compared to PEG-control (BxPC3 tumors)
did not show binding | HGVIGRV [scrambled peptide, reference compound] | – | – | – | – | – | – | – | – | – | – | – | – | –
– | ^111In-labeled PEG-DTPA-HVGGSSV: DTPA-PEG-HVGGSSV labeled with ^111Indium ({DTPA-PEG}-HVGGSSV; also: 111In chelated by DTPA) | even distribution | no peptide uptake | enhanced binding | significantly higher (p<0.001) | observed in the blood and liver | significantly higher (p<0.001) | observed in the blood and liver | enhanced binding | bound | did not affect tumor binding | bound | did not affect tumor binding | enhanced binding
did not alter the binding affinity | mPEG40K-carbonyl-Lys(CHX-A”-DTPA)-AEEAc-Lys(CHX-A”-DTPA)-AEEAc-Trp-Lys(CHX-A”-DTPA)-AEEAc-Gly-Ile-Arg-Leu-Arg-Gly-OH [PEG-HVGGSSV, mPEG40K-carbonyl-Lys(CHX-A”-DTPA)-AEEAc-Lys(CHX-A”-DTPA)-AEEAc-Trp-Lys(CHX-A”-DTPA)-AEEAc-Gly-Ile-Arg-Leu-Arg-Gly-OH trifluoroacetate Salt] | – | – | – | – | – | – | – | – | – | – | – | – | –
